Screens deposited in PubChem by several laboratories.
A selection: hits, their analogues and other compounds. The true share with any hit is near 3.2%.
DAX1 inh-1: DAX1 (NR0B1) inhibition, primary screen; HEK293T StAR-luciferase reporter, SF-1/DAX-1 repression relief; inhibition, % at 6.8 µM; 370,000 compounds, 1.1% hits;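 active means inhibition above the mean over all tested compounds plus 3 SD, cut at about 3.6% in these data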;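 further: 0% = DAX-1 cells with DMSO and 100% = cells lacking DAX-1 with DMSO; higher inhibition means more luminescence from relief of DAX-1 repression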
NR2E3 ag-1: human photoreceptor-specific nuclear receptor agonism; AID 602229; inhibition of corepressor binding, % at 3.98 µM; Q9Y5X4; CHO-S Gal4-NCOR/VP16-NR2E3 two-hybrid, luciferase; 360,000 compounds, 0.35% hits;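 active means inhibition above the mean of all tested compounds plus 3 SD, cut at about 70% in these data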;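 further: 0% = DMSO with NR2E3 transfected cells and 100% = cells lacking NR2E3 construct; higher means lower luciferase signal from less NR2E3 corepressor binding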
Target sequence (Q9Y5X4 whole entry, looked up, the tested form may be a part): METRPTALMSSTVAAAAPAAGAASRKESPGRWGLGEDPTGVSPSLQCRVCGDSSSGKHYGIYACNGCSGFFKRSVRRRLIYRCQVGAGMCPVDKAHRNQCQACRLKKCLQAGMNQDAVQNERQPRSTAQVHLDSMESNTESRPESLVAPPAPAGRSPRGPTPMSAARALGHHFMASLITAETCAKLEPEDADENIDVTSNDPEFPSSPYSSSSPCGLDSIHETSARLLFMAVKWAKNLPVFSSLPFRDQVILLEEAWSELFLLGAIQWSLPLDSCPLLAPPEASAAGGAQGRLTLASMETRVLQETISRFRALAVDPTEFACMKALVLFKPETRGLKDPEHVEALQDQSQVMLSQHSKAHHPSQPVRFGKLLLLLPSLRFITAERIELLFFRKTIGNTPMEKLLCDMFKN
NR2E3 ag-2: agonists of human nuclear receptor NR2E3; Q9Y5X4; GST-NR2E3/biotin-RetCOR TR-FRET, 1536-well; inhibition of corepressor binding, % at 4.78 µM; 320,000 compounds, 0.12% hits; AID 2300;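 active means percent inhibition above the cutoff of mean plus 3 SD of all tested compounds, set per screening campaign, cut at about 20% in these data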;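 further: 0% = DMSO wells and 100% = biotin wells as full block of FRET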
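system = GST-tagged NR2E3 plus biotinylated RetCOR corepressor | input = 1.35 nM GST-NR2E3 | also added = 7 nM biotin-RetCOR | schedule = 5 h incubation at 4 °C | measured by = TR-FRET with europium anti-GST and streptavidin-D2, 340 nm excitation | read-out = percent loss of FRET ratio relative to control wells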
SMARCA2 act: SMARCA2 function activation, primary screen; MG213 cells, MMTV-luciferase reporter, dexamethasone, overnight; activation, % at 9.1 µM; 370,000 compounds, 1% hits; AID 652017; in the data active means activation above about 7.8%;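 further: 0% = vehicle wells and 100% = reference activator wells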
JMJD2C inh: inhibitors of human GASC-1 (JMJD2C) demethylase; inhibition, % at 2.35 µM; GST-JMJD2C(1-420) H3K9me3 demethylation, DELFIA europium; 330,000 compounds, 0.069% hits;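 active means more than half of a compound's replicate wells show inhibition beyond 50%, single wells judged on their own value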;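 further: signal counts dimethyl H3K9 product captured on neutravidin plate; 0% = median of DMSO wells and 100% = 0.3 times that DMSO median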
DAX1 inh-2: inhibits human nuclear receptor DAX1 | P51843 | HEK293 Gal4-DAX1 luciferase reporter, luminescence | inhibition, % at 6.75 µM | 340,000 compounds, 0.99% hits;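 active means inhibition above the mean over all tested compounds plus 3 SD, cut at about 4.2% in these data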;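 further: 0% = DAX1-transfected cells with DMSO and 100% = empty-vector control cells with DMSO; inhibition shows as a rise in luminescence from relieved DAX1 repression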
Target sequence (P51843 207-470 limits assumed): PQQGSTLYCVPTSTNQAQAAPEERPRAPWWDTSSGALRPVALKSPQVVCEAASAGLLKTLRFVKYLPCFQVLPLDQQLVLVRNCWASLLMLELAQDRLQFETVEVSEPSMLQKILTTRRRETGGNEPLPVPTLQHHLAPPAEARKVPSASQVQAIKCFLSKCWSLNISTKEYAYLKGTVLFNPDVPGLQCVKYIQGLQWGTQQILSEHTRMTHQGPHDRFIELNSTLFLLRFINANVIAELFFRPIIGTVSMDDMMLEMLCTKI
* marks the source's active call; other numbers are inactive results; . = not tested or not shown.

SMILES | DAX1 inh-1 | NR2E3 ag-1 | NR2E3 ag-2 | SMARCA2 act | JMJD2C inh | DAX1 inh-2
CCN1/C(=C/c2ccc3ccccc3[n+]2CCCS(=O)(=O)[O-])C=Cc2cc(C)ccc21 | -0.8 | -6.2 | . | -2.2 | 1.9 | 0.0
O=C(COc1ccc2ccccc2c1)Nc1nccs1 | 3.6* | 12.8 | -3.8 | 4.2 | -3.1 | -1.2
CC(=O)c1sc(NC(=O)c2ccc(C)c(C)c2)nc1C | 2.3 | -78.4 | -1.2 | 6.0 | 4.7 | 6.2*
O=C(OCc1ccccc1)N1CCc2ccccc21 | 2.6 | -103.6 | -1.8 | 3.9 | 1.4 | 4.5*
Cc1cc(C(=O)NC2CCCc3c2cnn3-c2ccc(C)c(C)c2)no1 (stereo not drawn) | -5.4 | 19.8 | -2.4 | -2.1 | -5.8 | -1.1
COc1ccc2oc(C(=O)OCC(=O)NCCc3ccccc3)c(C)c2c1 | -0.2 | -33.0 | -1.1 | -2.9 | -15.9 | 0.4
COC(=O)c1cnn(-c2ccccc2)c1C(OC)OC | 0.0 | -12.6 | -1.0 | -1.9 | -10.6 | 4.5*
O=C(NCCc1nnc2ccccn12)c1cccs1 | 0.2 | -17.0 | -0.8 | 1.0 | 10.8 | 0.4
CC(=O)Nc1cccc(C(=O)N/N=C/c2ccccc2F)c1 | 3.7* | -65.1 | 3.5 | 4.4 | 4.8 | 2.6
Cc1ccc(CCNC(=O)c2nnc(CS(=O)(=O)c3ccccc3)o2)cc1 | -0.1 | -31.4 | -0.5 | -0.8 | -7.1 | -1.0
COc1ccc2nc(NC(=O)c3ccccc3O)sc2c1 | 3.5 | -116.7 | 5.1 | 2.9 | -15.4 | 0.4
CC(C)C(NC(=O)CN1C(=O)c2ccccc2S1(=O)=O)C(C)C | -0.1 | -5.6 | 6.9 | 2.9 | -21.3 | 5.0*
CN(CCO)c1ccc2c(c1)Oc1ccccc1CN(Cc1cn(Cc3ccc(F)cc3)nn1)S2(=O)=O | -1.1 | . | . | 6.4 | . | .
C(=N\N=C\c1ccccc1)/c1ccccc1 | 0.6 | -29.3 | 4.0 | -1.5 | -0.2 | 5.0*
COC(=O)[C@]12C[C@H](CC(=O)NCc3cccc(C(F)(F)F)c3)C(=O)N(Cc3cccc4ccccc34)C1=C[C@H](C(C)C)O[C@@H]2C1CC1 | -0.4 | . | . | -3.3 | . | .
COc1ccc(-c2nnn(CC(=O)N(CCCN3CCOCC3)C(C(=O)NC3CCCC3)c3ccco3)n2)cc1 (stereo not drawn) | -0.2 | -13.4 | 2.2 | 3.6 | 33.2 | 5.2*
Cc1c(NC(=O)COC(=O)c2ccc[nH]c2=O)c(=O)n(-c2ccccc2)n1C | -0.2 | -15.7 | 0.0 | -0.6 | -8.3 | 5.3*
CCc1nc(SCc2ccc(OC)cc2)n[nH]1 | 0.9 | -70.5 | 6.9 | -0.8 | 17.2 | 1.8
NNc1ncnc2sc3c(c12)CCC3 | 1.3 | -37.4 | 9.4 | 0.7 | -5.3 | 6.3*
COc1cccc(NC(=O)C2CCN(S(=O)(=O)c3ccc4c(c3)CC(C)N4C(C)=O)CC2)c1 (stereo not drawn) | -1.0 | -4.8 | -2.8 | -4.6 | -4.5 | 0.0
C=CCN1[C@H](CC(C)C)COc2cccc(F)c2S1(=O)=O | -1.2 | . | . | -1.5 | . | .
Cc1[nH]c2ccccc2c1/C=N/NC(=O)c1cccs1 | 1.9 | -120.6 | -0.9 | 2.1 | 3.3 | 7.9*
O=c1cc(NC2CCCCCC2)[nH]c(=O)[nH]1 | -0.6 | -27.7 | -2.7 | 1.0 | 54.2* | 0.7
Cc1ccc(Nc2n[nH]c(=S)s2)cc1C | 3.8* | -125.7 | . | 7.5 | . | 3.1
CCC(=O)N1C(C(=O)N2CCCC2)CSC1c1ccc(OC)cc1 (stereo not drawn) | -0.4 | -23.6 | 4.3 | -1.1 | 13.5 | 4.3*
SMILES | DAX1 inh-1 | NR2E3 ag-1 | NR2E3 ag-2 | SMARCA2 act | JMJD2C inh | DAX1 inh-2
COc1ccc(Cc2nc3ccc(C(=O)NCC(C)(C)OC)cc3o2)cc1 | 1.6 | -124.6 | 5.5 | 6.8 | 2.0 | 4.6*
CC(=O)OC12CCCN(C1)/C(=C/c1ccccc1)C2 (stereo not drawn) | 0.2 | . | . | -2.3 | . | .
O=[N+]([O-])c1ccc(-c2ccc(/C=N/O)o2)cc1 | -0.5 | -85.6 | 2.8 | -4.2 | 15.9 | .
CC(Sc1nnc(-c2cccnc2)n1-c1ccccc1F)C(=O)N1CCCc2ccccc21 (stereo not drawn) | 0.4 | . | 0.3 | 7.9* | 2.7 | .
NC(=O)[C@@H]1CCCN1C(=O)c1ccc2oc(CCc3ccccc3)nc2c1 | 3.6* | -45.8 | . | 1.9 | -6.9 | 0.8
COC1=C[C@H](C(=O)NC2CCN(Cc3ccccc3)CC2)[C@@]2(C)Cc3ccccc3[C@H]2CC1=O | 0.2 | . | . | -3.8 | . | .
COc1ccc2c(c1OC)CN1CCc3cc4c(cc3[C@@H]1[C@@H]2O)OCO4 | . | -2.5 | 0.6 | . | 1.1 | 1.1
O=C(CSc1nnc(-c2ccc(Cl)cc2)n1-c1ccccc1)Nc1ccc(Oc2ccccc2)cc1 | -1.0 | . | . | -3.7 | . | .
Cc1cccc(C(=O)OCC(=O)N2CCCCCC2)c1O | 1.9 | -77.8 | 1.3 | 2.1 | 4.0 | 4.5*
Cc1ccc(C)c(Nc2nc(N)c3ccccc3n2)c1 | 2.2 | -125.2 | 4.4 | 4.1 | -33.6 | 4.5*
O=C(Nc1ccc(F)cc1)OC1CC2CC1[C@H]1CCCCN1C2 (stereo partly drawn) | -0.9 | . | . | -1.9 | . | .
COc1ccccc1C1C(C(=O)c2cc3ccccc3o2)=C(O)C(=O)N1CCN(C)C (stereo not drawn) | -0.1 | 6.1 | 18.3 | -0.3 | -1.7 | 0.6
O=C(CSc1nnc(SCc2cccc3ccccc23)s1)Nc1ccc(S(=O)(=O)Nc2nccs2)cc1 | 2.3 | . | . | -6.3 | . | .
N#CCC[C@H]1CC[C@]2(CCCN(C(=O)c3ccco3)C2)O1 | 0.1 | . | . | -1.9 | . | .
O=C(CSc1nc2c(cnn2-c2ccccc2)c(=O)[nH]1)NC1CCS(=O)(=O)C1 (stereo not drawn) | 0.9 | 16.5 | 2.0 | -3.8 | 1.1 | 5.7*
Cc1ccnc(NC(=O)c2cccc(OC(F)F)c2)n1 | 0.4 | -12.5 | 2.1 | 3.0 | -4.3 | -0.6
O=C(CSc1nnc(C2COc3ccccc3O2)o1)Nc1nccs1 (stereo not drawn) | . | -15.6 | 1.6 | . | 2.2 | 4.4*
CCOC(=O)[C@]12CCC=C1N(Cc1cccc3ccccc13)C(=O)[C@H](CC(=O)NCCCCc1ccccc1)C2 | 1.5 | 3.8 | . | -5.8 | . | .
COc1ccc(C(=O)C2(C(=O)Nc3cc(C)cc(C)c3)CC(c3ccccn3)=NO2)cc1 (stereo not drawn) | 0.4 | . | . | -3.0 | . | .
O=C(NCc1ccc(Cl)cc1)C1C2C=CC3(CN(Cc4ccccc4)C(=O)C13)O2 (stereo not drawn) | -1.3 | . | . | 6.5 | . | .
Cc1cccc(C(=O)Nc2ccc3c(c2)nc(C)n3C)c1 | 3.2 | -108.3 | -1.4 | -1.1 | -6.1 | 0.8
O=C(Nc1ccccc1)C(=O)Nc1ccccn1 | 4.2* | -109.2 | 1.7 | 8.0* | 6.1 | -2.5
Cc1cccc(Cn2cc(COC(=O)NCCc3c[nH]c4ccccc34)nn2)c1 | -1.0 | . | . | -0.6 | . | .
Fc1ccc(-n2nnc(-c3cccnc3Cl)n2)cc1 | 3.1 | -93.1 | -0.1 | 4.0 | -7.5 | 4.4*
